# Laboratory results taken from ChEMBL document CHEMBL1130758, “alpha-substituted quisqualic acid analogs: new metabotropic glutamate receptor group II selective antagonists” (Bioorg Med Chem Lett, 1998).
# What was measured:
# [1] = target: Metabotropic glutamate receptor 6 (Rattus norvegicus, UniProt P35349); experiment: Antagonistic activity against rat (mGluR) metabotropic glutamate receptor 6 stably expressed in chinese hamster ovary (CHO) cells; type: functional, cell-based
# [2] = target: T1, Glutamate receptor ionotropic, kainate (Rattus norvegicus) (UniProt P22756+Q01812+P42260+P42264+Q63273); experiment: Antagonistic activity against Ionotropic glutamate receptor kainate was determined by the percentage of 45 [Ca2+] influx in cerebellar neurons at the concentration 1 mM; type: functional
# How it was run: (§1)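 Rat cerebellar neurons (7-day-old pups, 8-9 days in culture) were given 45CaCl2 (1 µCi/mL) in Locke's buffer with 1 mM Mg2+, 50 µM kainate and 1 µM MK-801, for 15 min at room temperature. After three ice-cold washes and dissolution in 0.5 M NaOH, radioactivity and protein were measured. Results are % of net kainate-alone influx, mean ± S.E.M., n=6 from two preparations.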
# [3] = target: T2, Glutamate NMDA receptor (Rattus norvegicus) (UniProt P35439+Q00959+Q00960+Q00961+Q62645+Q8VHN2+Q9R1M7); experiment: Antagonistic activity against NMDA ionotropic glutamate receptor was determined by the percentage of 45 [Ca2+] influx in cerebellar neurons at the concentration 1 mM; type: functional
# How it was run: (§2)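 Rat cerebellar neurons (7-day-old pups, 8-9 days in culture) were incubated for 15 min at room temperature in Mg2+-free Locke's buffer with 1 µCi/mL 45CaCl2, 100 µM NMDA, 1 µM glycine and 10 µM NBQX. Cells were washed three times with ice-cold buffer and dissolved in 0.5 M NaOH to count radioactivity and protein. Results are % of net agonist-alone influx, mean ± S.E.M. of six measurements from two culture preparations.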
# [4] = target: T3, Glutamate receptor ionotropic, AMPA (Rattus norvegicus) (UniProt P19491+P19492+P19493+P19490); experiment: Antagonistic activity against Ionotropic glutamate receptor AMPA was determined by the percentage of 45 [Ca2+] influx in cerebellar neurons at the concentration 100 uM; type: functional
# How it was run: (§3)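 Cerebellar neurons cultured from 7-day-old rats (used at 8-9 days) had 45Ca2+ influx (1 µCi/mL) measured over 15 min at room temperature in Locke's buffer with 1 mM Mg2+, 30 µM AMPA, 10 µM cyclothiazide and 1 µM MK-801. Cells were washed three times ice-cold, dissolved in NaOH and counted, normalized to protein. Results are % of net AMPA-alone influx, mean ± S.E.M., six measurements from two preparations.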
# [5] = target: T2, Glutamate NMDA receptor (Rattus norvegicus); experiment: Antagonistic activity against NMDA ionotropic glutamate receptor was determined by the percentage of 45 [Ca2+] influx in cerebellar neurons at the concentration 100 uM; type: functional; how it was run: as §2
# [6] = target: Metabotropic glutamate receptor 5 (Rattus norvegicus, UniProt P31424); experiment: Antagonistic activity against rat (mGluR) metabotropic glutamate receptor 5a stably expressed in chinese hamster ovary (CHO) cells; type: functional, cell-based
# How it was run: (§4)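 CHO cells expressing the receptor were labelled overnight with myo-[3H]inositol in glutamine-free medium. They were then exposed to compounds for 30 min at 37 °C in Locke's buffer (HEPES, pH 7.4) with 20 mM LiCl. Inositol phosphates were extracted for 10 min with 0.1 M HCl and separated by anion-exchange chromatography.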
# [7] = target: Metabotropic glutamate receptor 1 (Rattus norvegicus, UniProt P23385); experiment: Antagonistic activity against rat (mGluR) metabotropic glutamate receptor 1a stably expressed in chinese hamster ovary (CHO) cells; type: functional, cell-based; how it was run: as §4
# [8] = target: T1, Glutamate receptor ionotropic, kainate (Rattus norvegicus); experiment: Antagonistic activity against Ionotropic glutamate receptor kainate was determined by the percentage of 45 [Ca2+] influx in cerebellar neurons at the concentration 100 uM; type: functional; how it was run: as §1
# [9] = target: T3, Glutamate receptor ionotropic, AMPA (Rattus norvegicus); experiment: Antagonistic activity against Ionotropic glutamate receptor AMPA was determined by the percentage of 45 [Ca2+] influx in cerebellar neurons at the concentration 1 mM; type: functional; how it was run: as §3
# [10] = target: Metabotropic glutamate receptor 4 (Rattus norvegicus, UniProt P31423); experiment: Antagonistic activity against rat (mGluR) metabotropic glutamate receptor 4a stably expressed in chinese hamster ovary (CHO) cells; type: functional, cell-based
# Sequence of Metabotropic glutamate receptor 4 (P31423 whole entry): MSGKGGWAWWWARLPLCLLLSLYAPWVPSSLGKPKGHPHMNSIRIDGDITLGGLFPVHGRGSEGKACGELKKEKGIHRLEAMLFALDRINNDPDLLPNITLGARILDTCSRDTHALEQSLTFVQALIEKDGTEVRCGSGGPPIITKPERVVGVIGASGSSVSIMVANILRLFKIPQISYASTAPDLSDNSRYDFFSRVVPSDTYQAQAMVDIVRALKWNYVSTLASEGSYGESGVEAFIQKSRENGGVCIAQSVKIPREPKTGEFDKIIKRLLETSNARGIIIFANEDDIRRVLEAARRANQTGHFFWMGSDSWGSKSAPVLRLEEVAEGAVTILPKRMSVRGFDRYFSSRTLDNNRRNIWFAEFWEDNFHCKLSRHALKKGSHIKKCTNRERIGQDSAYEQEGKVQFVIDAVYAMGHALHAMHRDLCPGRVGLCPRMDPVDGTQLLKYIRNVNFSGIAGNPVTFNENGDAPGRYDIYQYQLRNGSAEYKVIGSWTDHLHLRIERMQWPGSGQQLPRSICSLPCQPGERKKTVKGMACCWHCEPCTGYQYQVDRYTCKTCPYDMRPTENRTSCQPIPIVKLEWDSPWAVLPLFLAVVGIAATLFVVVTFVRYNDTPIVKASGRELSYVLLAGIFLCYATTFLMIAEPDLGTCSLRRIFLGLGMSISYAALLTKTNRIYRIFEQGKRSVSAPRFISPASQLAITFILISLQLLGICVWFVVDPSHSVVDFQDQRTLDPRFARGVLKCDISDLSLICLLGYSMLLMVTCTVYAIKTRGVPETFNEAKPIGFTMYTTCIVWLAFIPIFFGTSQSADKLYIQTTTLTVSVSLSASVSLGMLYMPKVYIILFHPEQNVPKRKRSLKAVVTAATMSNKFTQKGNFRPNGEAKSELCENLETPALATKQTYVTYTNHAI
# Sequence of Metabotropic glutamate receptor 1 (P23385 whole entry): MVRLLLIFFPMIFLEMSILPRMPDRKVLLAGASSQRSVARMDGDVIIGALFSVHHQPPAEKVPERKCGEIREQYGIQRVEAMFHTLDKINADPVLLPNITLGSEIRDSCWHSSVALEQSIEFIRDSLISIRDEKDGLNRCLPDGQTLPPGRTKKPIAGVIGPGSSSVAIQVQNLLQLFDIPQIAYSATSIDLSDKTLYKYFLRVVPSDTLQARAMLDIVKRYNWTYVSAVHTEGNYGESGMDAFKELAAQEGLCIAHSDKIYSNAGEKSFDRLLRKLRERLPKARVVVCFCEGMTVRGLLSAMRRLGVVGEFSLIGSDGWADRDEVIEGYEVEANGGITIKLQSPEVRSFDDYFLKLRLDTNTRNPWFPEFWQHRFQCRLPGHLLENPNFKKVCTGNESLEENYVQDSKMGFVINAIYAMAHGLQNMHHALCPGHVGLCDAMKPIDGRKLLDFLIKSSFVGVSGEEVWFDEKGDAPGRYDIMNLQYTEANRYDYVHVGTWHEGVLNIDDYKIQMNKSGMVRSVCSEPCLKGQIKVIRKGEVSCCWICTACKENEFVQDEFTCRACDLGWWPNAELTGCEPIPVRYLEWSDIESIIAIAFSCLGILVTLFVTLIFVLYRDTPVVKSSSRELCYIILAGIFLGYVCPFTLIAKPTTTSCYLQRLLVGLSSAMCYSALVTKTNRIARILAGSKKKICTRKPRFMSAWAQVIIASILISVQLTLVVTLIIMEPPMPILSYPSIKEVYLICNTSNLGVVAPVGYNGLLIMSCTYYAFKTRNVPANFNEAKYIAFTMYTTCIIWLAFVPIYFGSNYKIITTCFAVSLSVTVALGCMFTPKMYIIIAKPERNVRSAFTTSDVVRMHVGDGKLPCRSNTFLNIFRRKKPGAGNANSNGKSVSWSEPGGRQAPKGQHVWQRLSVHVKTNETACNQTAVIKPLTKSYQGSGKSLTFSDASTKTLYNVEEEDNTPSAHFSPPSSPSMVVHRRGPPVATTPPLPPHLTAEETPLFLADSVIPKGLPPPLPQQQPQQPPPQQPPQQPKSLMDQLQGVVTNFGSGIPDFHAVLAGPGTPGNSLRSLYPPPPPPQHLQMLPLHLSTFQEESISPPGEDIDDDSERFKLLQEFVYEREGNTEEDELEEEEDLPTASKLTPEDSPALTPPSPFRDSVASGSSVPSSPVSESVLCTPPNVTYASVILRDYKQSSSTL
# Sequence of Metabotropic glutamate receptor 6 (P35349 whole entry): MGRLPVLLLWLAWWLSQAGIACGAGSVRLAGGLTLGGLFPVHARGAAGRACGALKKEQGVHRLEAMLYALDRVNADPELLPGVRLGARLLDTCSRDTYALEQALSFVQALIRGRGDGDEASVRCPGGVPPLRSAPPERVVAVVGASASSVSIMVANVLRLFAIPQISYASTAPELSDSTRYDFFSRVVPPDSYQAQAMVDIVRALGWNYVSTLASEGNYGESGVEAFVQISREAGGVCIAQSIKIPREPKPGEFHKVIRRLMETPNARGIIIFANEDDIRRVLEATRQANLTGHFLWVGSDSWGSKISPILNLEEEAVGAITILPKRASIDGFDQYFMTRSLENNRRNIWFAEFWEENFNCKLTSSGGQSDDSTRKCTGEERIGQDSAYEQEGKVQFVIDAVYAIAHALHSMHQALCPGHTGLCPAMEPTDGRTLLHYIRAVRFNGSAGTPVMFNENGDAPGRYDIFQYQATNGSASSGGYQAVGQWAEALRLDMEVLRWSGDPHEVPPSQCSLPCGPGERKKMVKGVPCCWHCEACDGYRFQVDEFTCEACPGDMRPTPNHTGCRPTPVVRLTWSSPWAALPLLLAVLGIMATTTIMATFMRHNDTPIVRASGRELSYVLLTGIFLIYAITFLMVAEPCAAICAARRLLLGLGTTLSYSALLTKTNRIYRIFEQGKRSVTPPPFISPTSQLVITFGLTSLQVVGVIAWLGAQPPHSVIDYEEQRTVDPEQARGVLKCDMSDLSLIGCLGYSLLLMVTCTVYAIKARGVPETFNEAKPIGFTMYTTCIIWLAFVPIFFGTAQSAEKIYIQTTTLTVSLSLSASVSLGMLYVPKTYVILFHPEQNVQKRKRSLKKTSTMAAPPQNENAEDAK
# Sequence of Metabotropic glutamate receptor 5 (P31424 whole entry): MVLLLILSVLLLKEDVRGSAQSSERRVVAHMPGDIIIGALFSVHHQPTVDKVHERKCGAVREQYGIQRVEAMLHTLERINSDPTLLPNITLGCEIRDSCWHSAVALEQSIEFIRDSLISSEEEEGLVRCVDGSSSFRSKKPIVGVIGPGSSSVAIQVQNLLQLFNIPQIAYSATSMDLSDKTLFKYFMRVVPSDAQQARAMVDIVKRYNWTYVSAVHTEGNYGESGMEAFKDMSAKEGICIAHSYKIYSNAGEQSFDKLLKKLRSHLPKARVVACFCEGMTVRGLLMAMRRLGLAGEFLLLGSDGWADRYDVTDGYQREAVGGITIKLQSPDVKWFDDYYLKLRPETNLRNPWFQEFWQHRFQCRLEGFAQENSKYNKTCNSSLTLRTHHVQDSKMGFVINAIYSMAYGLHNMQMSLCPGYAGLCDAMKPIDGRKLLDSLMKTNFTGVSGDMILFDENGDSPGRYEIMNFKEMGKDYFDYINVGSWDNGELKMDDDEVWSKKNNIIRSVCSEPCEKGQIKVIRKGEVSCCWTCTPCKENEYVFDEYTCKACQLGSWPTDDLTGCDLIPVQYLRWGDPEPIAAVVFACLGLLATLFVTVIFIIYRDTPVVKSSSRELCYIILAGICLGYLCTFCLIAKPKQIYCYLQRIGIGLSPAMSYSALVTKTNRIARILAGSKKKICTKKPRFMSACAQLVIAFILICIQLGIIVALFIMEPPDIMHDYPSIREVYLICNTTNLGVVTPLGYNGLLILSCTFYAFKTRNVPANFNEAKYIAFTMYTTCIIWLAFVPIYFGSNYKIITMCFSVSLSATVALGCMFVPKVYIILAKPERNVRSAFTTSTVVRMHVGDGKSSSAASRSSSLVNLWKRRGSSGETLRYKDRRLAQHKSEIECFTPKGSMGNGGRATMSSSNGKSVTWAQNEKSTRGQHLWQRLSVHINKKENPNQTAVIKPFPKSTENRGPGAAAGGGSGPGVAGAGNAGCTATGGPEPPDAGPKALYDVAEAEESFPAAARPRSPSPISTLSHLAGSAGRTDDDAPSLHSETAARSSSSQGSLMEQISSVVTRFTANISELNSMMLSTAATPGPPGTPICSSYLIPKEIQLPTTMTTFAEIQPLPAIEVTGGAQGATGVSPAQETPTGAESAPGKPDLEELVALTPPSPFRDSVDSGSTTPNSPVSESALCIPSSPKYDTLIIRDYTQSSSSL
SMILES,EC50 [1] [µM],KA effect [2] [%],NMDA effect [3] [%],AMPA effect [4] [%],NMDA effect [5] [%],EC50 [6] [µM],EC50 [7] [µM],KA effect [8] [%],AMPA effect [9] [%],EC50 [10] [µM]
N[C@@](Cc1ccccc1)(Cn1oc(=O)[nH]c1=O)C(=O)O,> 1000,105,52,113,84,~300,~300,97,103,> 1000
C[C@](N)(Cn1oc(=O)[nH]c1=O)C(=O)O,> 1000,75,30,98,105,~1000,~500,71,89,> 1000
